From PubChem
Only a selection was taken, and hits are over-represented in it overall.
T cruzi repl: T. cruzi replication inhibition. T. cruzi beta-gal in NIH3T3, luminescence, 90 h. inhibition, % (concentration not given with the values). 300,000 compounds, 1.4% hits;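 active = mean inhibition across valid replicates above about 55%, limit read from the data; inconclusive = mean below that limit but half or more replicates reach it; inactive = mean below it, under half of replicates reach it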;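 also: signal also drops with host cell toxicity which is not excluded here; 0% = plate median of DMSO wells and 100% = zero luminescence signal; higher percent means less beta-gal luminescence so fewer parasites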
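Read-out: Parasite load inhibition, % | Test system: Mouse NIH/3T3 fibroblasts infected with β-gal-expressing T. cruzi Tulahuen C4 | Amount: 5,000 cells/well | Medium: DMEM, 2% fetal bovine serum | Signal: GalScreen β-gal luminescence, detergent lysis, 60 min | Timing: 3 h attach, ≥90 h co-culture | Also added: Tulahuen C4 trypomastigotes, 5000/well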
L major viab: reduces viability of Leishmania major promastigotes; 200,000 compounds, 9% hits; inhibition, % at 10 µM; AID 1063; resazurin fluorescence viability; in the data active = inhibition above about 50%;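 also: promastigotes grown with compound for 44 hours at 28 °C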
CHOP inhibitor: CHOP inhibition in unfolded protein response. 220,000 compounds, 3.8% hits. inhibition, % at 10 µM. CHO-K1 CHOP-promoter luciferase, tunicamycin-induced, 15-18 h;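 active = compounds that reduced the stress-induced luciferase reporter signal by more than about 70% of percent inhibition, limit read from the data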;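 also: 0% = tunicamycin plus vehicle and 100% = wells without tunicamycin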
XBP1 UPR activ: adaptive UPR (XBP1) activation. CHO-XBP1 luciferase reporter, IRE1-XBP1 UPR activation, luminescence; percent of tunicamycin response, DMSO as zero. activation, % at 20 µM. 330,000 compounds, 0.33% hits. AID 463104;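 active = versus positive control, 20 µM dose yields 30% or more activation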;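 also: 100% = tunicamycin at 10 µg/mL and 0% = DMSO only wells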
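Material: IRE1-XBP1 luciferase reporter CHO line / Quantity: one thousand reporter cells per well / Buffer or medium: F12 with 10% serum / Compound: 20 µM single concentration, DMSO 1% / Times: 6 h treatment, 37 °C / Detection: Steady-Glo luciferase glow luminescence, 10 min after reagent addition / Benchmarks: tunicamycin high, DMSO low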
Dynein cargo inh: blocks dynein driven cargo transport along microtubules. 220,000 compounds, 0.47% hits. z-score, hits read low. 3617.4 mouse cells, GR-EGFP nuclear translocation imaging; test concentration mostly 20 µM; stimulated with dexamethasone, 1 µM; active compounds read low;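 active = plate z-score of nuclear minus cytoplasmic receptor signal below a set negative limit, without overly bright fluorescence or cell loss, cut at about -3.5 in these data, passing the limit was not always enough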;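 also: z-score of nuclear minus cytoplasmic ring GR-EGFP intensity difference per well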
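Buffer or medium: tetracycline-free induction medium containing charcoal-stripped FBS / Reagent: dexamethasone agonist, 1.0 µM final, for 30 min / Technique: automated 10x imaging of fixed Hoechst-stained cells / Times: induction 48 h, compound 1 h, agonist 30 min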
UPR CHOP act: apoptotic UPR (CHOP) activation; 330,000 compounds, 0.34% hits; CHO-CHOP luciferase reporter, luminescence; percent of tunicamycin response over DMSO baseline; activation, % at 10 µM;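 active = at 10 µM dose, activation of 40% or more, normalized to positive control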;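 also: 100% = tunicamycin at 10 µg/mL and 0% = DMSO alone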
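Test system: CHO CHOP reporter cells. Input: 500 CHO-CHOP cells per well. Medium: F12 with 10% FBS. Technique: luciferase luminescence. Measure: percent activation relative to tunicamycin control. Dosing: 10 µM compound, 0.5% DMSO. Timing: 16-18 h cell attachment, then 6 h compound exposure, 37 °C.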
Numbers without * were called inactive; ? = inconclusive; nt = no result given.

SMILES	T cruzi repl	L major viab	CHOP inhibitor	XBP1 UPR activ	Dynein cargo inh	UPR CHOP act
S=C(Nc1ccccc1Oc1ccccc1)NC1CCCC1	10	61*	9	4	1.2	-1
O=C(CN(c1ccc2c(c1)OCCO2)S(=O)(=O)c1ccccc1)NCc1ccc(Cl)cc1	?	98*	41	-3	-0.27	0
CCCCCCCC(=O)N/N=C/c1ccc([N+](=O)[O-])o1	47	91*	14	0	-0.58	0
Cc1ccc(Cl)cc1N1CCN(C(=O)c2cn(C)c(=O)c3c2c2ccccc2n3C)CC1	52	55*	79*	3	0.94	1
Cc1nn(C2CCS(=O)(=O)C2)c(Cl)c1/C=C/C(=O)OCC(=O)Nc1ccccc1[N+](=O)[O-] (stereo not drawn)	2	-3	5	4	2.3	-1
CCCCC1=CC2=C(c3ccco3)C(=O)C(C)(OC(=O)c3ccc(OC)cc3)C(=O)C2=CN1CC1CC1 (stereo not drawn)	2	nt	90*	23	-0.72	33
COc1ccc(/C=C2\CC/C(=C\c3ccc(OC)c(OC)c3)C2=O)cc1OC	4	27	31	0	-1.2	3
O=C1CSC(=S)N1CC1CCCO1 (stereo not drawn)	1	81*	39	-5	0.11	-2
C=CCN(C(=O)CSc1nc2c(sc3ccccc32)c(=O)n1CCN(CC)CC)c1ccccc1	82*	32	11	2	-1.1	3
CN1CCC(N2CCN(c3cccc(C(F)(F)F)c3)CC2)CC1	50	100*	7	1	-0.64	-1
CCN(CC)c1ccc(NC(=O)c2cccc(C)c2)cc1S(=O)(=O)Nc1ccccc1OC	27	97*	15	-2	-0.29	1
CCOc1ccccc1NC(=O)CSc1nnc(CNC(=O)c2cc(OC)c(OC)c(OC)c2)o1	-11	nt	nt	-7	nt	1
NC(=O)[C@@H]1CCCN1Cc1c(C(=O)N2CCc3ccccc3C2)nc2ccc(Cl)cn12	15	nt	nt	-3	nt	-1
CSC1=C(C#N)C(c2ccccc2)C(C(C)=O)=C(C)N1 (stereo not drawn)	11	7	-24	-1	1.7	-1
COc1cccc(CN(CC(=O)NCc2ccccc2)C(=O)c2csnn2)c1	-5	nt	nt	1	nt	1
Cn1c(-c2c(N)n(CCc3ccccc3)c3nc4ccccc4nc23)nc2ccccc21	52	100*	-44	0	0.1	12
COc1ccc(OC)c(C(=O)CSc2nnc(-c3ccc(OC)c(OC)c3)o2)c1	nt	-7	80*	nt	-0.44	nt
COC(=O)Cn1c(=NC(=O)c2nc3ccccc3s2)sc2cc(S(C)(=O)=O)ccc21	11	-1	-83	42*	1.7	2
CCSc1nc2sc3c(c2c(=O)n1-c1ccccc1)CCN(C)C3	48	nt	nt	-4	nt	1
CCOc1cc(/C=N/NC(N)=O)cc(Br)c1OCc1ccccc1F	0	16	68	2	2.3	4
Cc1ccc(-n2nc3ccc(NC(=S)NC(=O)/C=C/c4ccco4)cc3n2)cc1	-24	33	8	1	0.42	2
COc1cccc(NC(=O)CN(C)C(=O)c2cc(-c3cccc(Br)c3)nc3ccccc23)c1	38	nt	nt	-2	nt	4
CC1CCN(C(=O)CN2C(=O)C(=O)N(C)C2=O)c2ccccc2S1 (stereo not drawn)	nt	nt	nt	-1	nt	0
Cc1ccc2oc3c(c(=O)c2c1)C(c1cccc(Br)c1)N(Cc1ccco1)C3=O (stereo not drawn)	nt	6	81*	nt	1.3	nt
COc1ccc(OC)c(C(C)NC(=O)Nc2cccc(C(C)=O)c2)c1 (stereo not drawn)	nt	1	12	-2	-0.67	-2
SMILES	T cruzi repl	L major viab	CHOP inhibitor	XBP1 UPR activ	Dynein cargo inh	UPR CHOP act
COc1cccc(CN2CCN(C3CCN(c4cccc(C)c4C)CC3)CC2CCO)c1 (stereo not drawn)	27	92*	33	1	-0.29	0
CCSc1nnc(NC(=O)[C@@H](NC(=O)c2ccccc2)C(C)C)s1	12	50*	-13	0	-0.038	-1
CCc1cccc2c(C(=O)Cn3nnc(-c4ccc(OC)c(OC)c4)n3)c[nH]c12	32	14	72*	-3	0.2	-1
O=C1C(Cl)=C(NCCc2ccccc2)C(=O)N1CCc1ccccc1	29	-7	48	4	0.19	3
CCOC(=O)c1ccc(NC(=O)c2nc[nH]c2C(=O)N2CCN(c3ccccc3)CC2)cc1	-4	nt	73*	-4	1.5	1
O=[N+]([O-])c1ccc(Nc2nc(N/N=C\c3ccc4c(c3)OCO4)nc(N3CCCCC3)n2)cc1	50	100*	32	2	-0.091	9
OC(CN1CCN(c2ccc(F)cc2)CC1)c1ccc(Cl)cc1 (stereo not drawn)	-1	nt	nt	-8	nt	-1
CCN(CC)C(=O)c1ccc(Oc2ccc([N+](=O)[O-])cc2Cl)cc1	14	2	-3	-4	0.23	1
Cc1c(-c2cccc(Cl)c2)nc2ccccc2c1C(=O)OCC(=O)Nc1ccc2c(c1)OCO2	55*	58*	78*	-1	-0.74	0
COc1ccc(N2CCN(C(=O)COC(=O)CNC(=O)c3cccc(OC(F)F)c3)CC2)cc1	nt	nt	nt	0	nt	0
CCCC(C(=O)NC1CCCCC1)N(Cc1ccco1)C(=O)CNS(=O)(=O)c1ccccc1 (stereo not drawn)	15	63*	-4	-2	-0.4	0
COc1ccc(/C=C/C(=O)NC(C)(C)C)cc1S(=O)(=O)N1CCOCC1	-3	0	-7	-3	-0.51	0
CC(=O)c1nnn(-c2nc(N)nc(N(c3ccccc3)c3ccccc3)n2)c1C	12	92*	-15	-3	-0.3	2
O=C1c2cccc3cccc(c23)C(=O)N1CC1CCN(CC(O)COc2ccc3ccccc3c2)CC1 (stereo not drawn)	66*	nt	nt	2	nt	0
O=C(O)CC(C(=O)Nc1ccc(Cl)cc1)N1CCCCCC1 (stereo not drawn)	2	nt	nt	-4	nt	-2
Cc1cccc(Oc2ccc(S(=O)(=O)N3CCCCC3)cc2N)c1	-5	80*	40	0	0.56	-1
CCOC(=O)Cc1csc(N/N=C/c2cccc([N+](=O)[O-])c2)n1	43	nt	nt	-4	nt	2
O=C(Cc1cccs1)NCCS(=O)(=O)N1CCN(c2ccccc2F)CC1	-10	nt	nt	-4	nt	1
CCCc1nc2cc3c(cc2[nH]1)n(C)c(=O)n3C	1	nt	nt	-1	nt	1
O=c1c2cc(NC(=S)NCCN3CCCCCC3)ccc2nc2n1CCCCC2	8	7	8	0	-0.75	-1
